Assay results gathered from unrelated publications.
Each line is one published result; the experiments were not run side by side.
Target: NT-3 growth factor receptor (NTRK3, Homo sapiens, UniProt Q16288)

| SMILES | effect on | technique | tested at | remaining binding [%] |
| --- | --- | --- | --- | --- |
| C=CC(=O)N1CCC(C(=O)NCC(=O)N2CCN(c3nc(-c4cnc(N)nc4C(F)F)nc(N4CCOCC4)n3)CC2)CC1 | binding | competition with immobilised ligand | 1 µM | 86 |
| Cc1cc(NC(=O)c2cccc(S(F)(F)(F)(F)F)c2)cc(-n2ccn3nc(-c4cccnc4)cc23)c1 | cell-free assay | competition with immobilised ligand | 1 µM | 27.2 |
| c1cncc(-c2cccc(Nc3nccc(NC4CCCCC4)n3)c2)c1 | binding | competition with immobilised ligand | 10 µM | 27 |
| C[C@H]1CCN(c2nccc(-c3cnn4ncccc34)n2)C1 | binding |  | 1 µM | 63 |
| CCC(=O)N[C@H]1CC[C@@H](C(=O)N(C)c2ccc(-c3nc4ccccc4o3)cc2)C1 | cell-free assay | competition with immobilised ligand | 1 µM | 32 |
| COc1ncc2cc3ccccc3nc2c1C#N | cell-free assay | competition with immobilised ligand | 5 µM | 74 |
| COc1cnc(Nc2cccc(S(N)(=O)=O)c2)nc1N1CCN(c2ccccc2)C(=O)C1 | binding | competition with immobilised ligand | 1 µM | 100 |
| O=C(NCCCN1CCOCC1)c1ccc(Nc2ncc(Cl)c(-c3ccc(Cl)s3)n2)cc1 | binding | competition with immobilised ligand | 1 µM | 46 |
| N[C@H]1CCN(c2nccc(-c3cnn4ncccc34)n2)C1 | binding |  | 1 µM | 85 |
| O=C(Nc1c[nH]nc1C(=O)NC1CCNCC1)c1cc(F)cc(F)c1 | binding | competition with immobilised ligand | 1 µM | 100 |
| Cc1cnn2ncc(-c3ccnc(N(C)C)n3)c2c1 | binding |  | 1 µM | 73 |
| CC(=O)N1CCC(c2ccc(C(=O)NC(=N)N)cc2C(F)(F)F)CC1 | cell-free assay | competition with immobilised ligand | 1 µM | 100 |
| CN(C)c1nccc(-c2cnn3ncccc23)n1 | binding |  | 1 µM | 72 |
| CNC(=O)Nc1ccc2c(c1)CC[C@@]21OC(=O)N(CC(=O)N(Cc2ccc(F)cc2)[C@@H](C)C(F)(F)F)C1=O | cell-free assay | competition with immobilised ligand | 1 µM | 84 |
| COc1ccnn2ncc(-c3ccnc(N(C)C)n3)c12 | binding |  | 1 µM | 81 |
| O=C(N1CCS(=O)(=O)CC1)N1C[C@H](c2ccc(OC(F)(F)F)cc2)C[C@H](c2nc(C3CC3)no2)C1 | cell-free assay | competition with immobilised ligand | 1 µM | 100 |
| FC(F)(F)Oc1cccc(-c2cnc3ccc(-c4ccncc4)nn23)c1 | cell-free assay | competition with immobilised ligand | 5 µM | 20 |
| CN(C)c1nccc(-c2cnc3ncccn23)n1 | binding |  | 1 µM | 78 |
| O=C(c1ccc(Nc2nccc(-c3cc4ccccc4s3)n2)cc1)N1CCC(N2CCCC2)CC1 | binding | competition with immobilised ligand | 1 µM | 71 |
| COc1cnc(Nc2cccc(S(N)(=O)=O)c2)nc1N1CCN(c2ccccc2)CC1 | binding | competition with immobilised ligand | 1 µM | 61 |
| Cn1cc(Cl)c2c(Oc3c(F)cc(Nc4cc(Cl)nc(N)n4)cc3F)ccnc21 | cell-free assay | competition with immobilised ligand | 0.1 µM | 76 |
| Cc1cnc(Nc2ccc(C(=O)N3CCC(N4CCCC4)CC3)cc2)nc1-c1cc2ccccc2s1 | binding | competition with immobilised ligand | 1 µM | 16 |
